Source: ChEMBL document CHEMBL1134767, “Structural basis of binding of high-affinity ligands to protein kinase C: prediction of the binding modes through a new molecular dynamics method and evaluation by site-directed mutagenesis” (J Med Chem, 2001)

Tests used:
[1] = target: Protein kinase C delta type (Mus musculus, UniProt P28867, L250G); assay: Displacement of [3H]PDBu from protein kinase C delta C1b domain mutant (L20G)
In short: (§1)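 PKCδ C1b domain, wild type or sequence-confirmed point mutant, expressed as a GST-fusion protein in E. coli and used purified or as total lysate. Incubated 5 min at 18 °C with [3H]PDBu, […] phosphatidylserine, 1 mM EGTA and varied unlabeled ligand. Protein was precipitated with 35% poly(ethylene glycol) and centrifuged, and supernatant and pellet radioactivity counted. Ki was calculated from final ligand concentrations.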

[2] = target: Protein kinase C delta type (Mus musculus, UniProt P28867, T242G); assay: Displacement of [3H]PDBu from protein kinase C delta C1b domain mutant (T12G); in short: as §1
Chain of Protein kinase C delta type (Mus musculus, UniProt P28867, T242G) (P28867 whole entry T242G, the tested form may be a part): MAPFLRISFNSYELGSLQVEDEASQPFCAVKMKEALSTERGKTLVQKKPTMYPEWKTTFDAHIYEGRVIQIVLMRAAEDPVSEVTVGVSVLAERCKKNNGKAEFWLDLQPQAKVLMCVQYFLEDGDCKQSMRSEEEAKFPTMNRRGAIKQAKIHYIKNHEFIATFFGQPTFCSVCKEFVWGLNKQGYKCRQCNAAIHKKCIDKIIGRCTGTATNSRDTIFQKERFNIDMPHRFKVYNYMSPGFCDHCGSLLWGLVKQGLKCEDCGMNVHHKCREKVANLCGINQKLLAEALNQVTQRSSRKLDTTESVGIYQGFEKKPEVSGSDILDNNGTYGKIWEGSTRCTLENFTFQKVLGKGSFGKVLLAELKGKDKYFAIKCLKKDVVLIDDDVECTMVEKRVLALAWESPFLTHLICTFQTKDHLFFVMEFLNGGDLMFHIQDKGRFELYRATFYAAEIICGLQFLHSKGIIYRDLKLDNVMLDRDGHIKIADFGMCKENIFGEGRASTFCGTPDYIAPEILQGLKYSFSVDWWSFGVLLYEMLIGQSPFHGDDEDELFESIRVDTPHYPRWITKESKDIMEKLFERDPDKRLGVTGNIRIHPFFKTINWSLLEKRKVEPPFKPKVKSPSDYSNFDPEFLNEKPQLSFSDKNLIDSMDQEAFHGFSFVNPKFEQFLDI

[3] = target: Protein kinase C delta type (Mus musculus, UniProt P28867, Q257V); assay: Displacement of [3H]PDBu from protein kinase C delta C1b domain mutant (Q27V); in short: as §1
Chain of Protein kinase C delta type (Mus musculus, UniProt P28867, Q257V) (P28867 whole entry Q257V, the tested form may be a part): as the sequence (P28867 whole entry T242G, the tested form may be a part) above, with G242T, Q257V counted along it

[4] = target: Protein kinase C delta type (Mus musculus, UniProt P28867, T8G); assay: Displacement of [3H]PDBu from protein kinase C delta C1b domain mutant (T8G); in short: as §1
Chain of Protein kinase C delta type (Mus musculus, UniProt P28867, T8G) (P28867 whole entry, looked up, stated change not applied, the tested form may be a part): as the sequence (P28867 whole entry T242G, the tested form may be a part) above, with G242T counted along it

[5] = target: Protein kinase C delta type (Mus musculus, UniProt P28867, P241G); assay: Displacement of [3H]-PDBu from protein kinase C delta C1b domain mutant (P11G); in short: as §1
Chain of Protein kinase C delta type (Mus musculus, UniProt P28867, P241G) (P28867 whole entry P241G, the tested form may be a part): as the sequence (P28867 whole entry T242G, the tested form may be a part) above, with P241G, G242T counted along it

[6] = target: Protein kinase C delta type (Mus musculus, UniProt P28867, F243G); assay: Displacement of [3H]PDBu from protein kinase C delta C1b domain mutant (F13G); in short: as §1
Chain of Protein kinase C delta type (Mus musculus, UniProt P28867, F243G) (P28867 whole entry F243G, the tested form may be a part): as the sequence (P28867 whole entry T242G, the tested form may be a part) above, with G242T, F243G counted along it

[7] = target: Protein kinase C delta type (Mus musculus, UniProt P28867); assay: Displacement of [3H]PDBu from protein kinase C delta C1b domain (Wild type); in short: as §1
Chain of Protein kinase C delta type (Mus musculus, UniProt P28867) (P28867 whole entry, the tested form may be a part): as the sequence (P28867 whole entry T242G, the tested form may be a part) above, with G242T counted along it

[8] = target: Protein kinase C delta type (Mus musculus, UniProt P28867, W252G); assay: Displacement of [3H]PDBu from protein kinase C delta C1b domain mutant (W22G)
Chain of Protein kinase C delta type (Mus musculus, UniProt P28867, W252G) (P28867 whole entry W252G, the tested form may be a part): as the sequence (P28867 whole entry T242G, the tested form may be a part) above, with G242T, W252G counted along it

Chain of Protein kinase C delta type (Mus musculus, UniProt P28867, L250G) (P28867 whole entry L250G, the tested form may be a part): as the sequence (P28867 whole entry T242G, the tested form may be a part) above, with G242T, L250G counted along it

Compound | Ki [1] | Ki [2] | Ki [3] | Ki [4] | Ki [5] | Ki [6] | Ki [7] | Ki [8]
CC(C)[C@H]1C(=O)N[C@H](CO)Cc2c[nH]c3cccc(c23)N1C [INDOLACTUM] | 66.2 nM | 25.3 nM | 1100 nM | 658 nM | 7080 nM | 10.9 nM |  | 
C=C(C)[C@@]12OC3(c4ccccc4)O[C@@H]1[C@@H]1C4O[C@]4(CO)[C@@H](O)[C@]4(O)C(=O)C(C)=C[C@H]4[C@@]1(O3)[C@H](C)[C@H]2OC(=O)/C=C/c1ccccc1 (stereo partly drawn) [THYMELEATOXIN] | 11.3 nM | 19.1 nM | 47.1 nM | 86.6 nM | 417 nM | 7.8 nM | 2.71 nM | 
CCCC(=O)O[C@@H]1[C@@H](C)[C@@]2(O)[C@@H](C=C(CO)C[C@]3(O)C(=O)C(C)=C[C@@H]23)[C@@H]2C(C)(C)[C@]12OC(=O)CCC | 6.59 nM | 1.24 nM | 14.2 nM | 18.4 nM | 210 nM | 0.82 nM | 0.351 nM | 25 nM
CC1=CC23C(=O)[C@@H](C=C(CO)[C@@H](O)[C@]2(O)[C@H]1OC(=O)c1ccccc1)[C@H]1[C@@H](C[C@H]3C)C1(C)C | 1.08 nM | 0.72 nM | 1.41 nM | 3.14 nM | 10.8 nM | 0.15 nM | 0.13 nM | 
